{"source": "ChEMBL document CHEMBL2203259", "about": "“Antioxidant glucosylated caffeoylquinic acid derivatives in the invasive tropical soda apple, Solanum viarum” (J Nat Prod, 2012)", "assay_type_in_all_cases": "functional", "key": {"[1]": {"assay": "Antioxidant activity assessed as trolox equivalents of ABTS radical scavenging activity at 25 mins by TEAC assay", "method_in_brief": "(§1)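 ABTS•+ scavenging run per an earlier published method. Standard curve built from six 1:2 serial dilutions of a 500 μg/mL stock solution. Activity expressed as Trolox equivalent antioxidant capacity (TEAC), read at 5 min intervals from 0 to 40 min after starting incubation with the radical. Seven technical replicates.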"}, "[2]": {"assay": "Antioxidant activity assessed as trolox equivalents of ABTS radical scavenging activity at 10 mins by TEAC assay", "method_in_brief": "as §1"}, "[3]": {"assay": "Antioxidant activity assessed as trolox equivalents of ABTS radical scavenging activity at 0 min by TEAC assay", "method_in_brief": "as §1"}, "[4]": {"assay": "Antioxidant activity assessed as trolox equivalents of ABTS radical scavenging activity at 5 mins by TEAC assay", "method_in_brief": "as §1"}, "[5]": {"assay": "Antioxidant activity assessed as trolox equivalents of ABTS radical scavenging activity at 15 mins by TEAC assay", "method_in_brief": "as §1"}, "[6]": {"assay": "Antioxidant activity assessed as trolox equivalents of ABTS radical scavenging activity at 20 mins by TEAC assay", "method_in_brief": "as §1"}, "[7]": {"system": "Radical scavenging activity", "assay": "Antioxidant activity assessed as DPPH radical scavenging activity"}, "[8]": {"assay": "Antioxidant activity assessed as trolox equivalents of ABTS radical scavenging activity at 35 mins by TEAC assay", "method_in_brief": "as §1"}, "[9]": {"assay": "Antioxidant activity assessed as trolox equivalents of ABTS radical scavenging activity at 30 mins by TEAC assay", "method_in_brief": "as §1"}, "[10]": {"assay": "Antioxidant activity assessed as trolox equivalents of ABTS radical scavenging activity at 40 mins by TEAC assay", "method_in_brief": "as §1"}}, "note": "Active and inactive are the calls of the source. The rule behind the calls is not given here."}
{"molecule": "O=C(/C=C/c1ccc(O)c(O)c1)O[C@@H]1C[C@](O)(C(=O)O)C[C@@H](O)[C@H]1O", "values": [{"measurement": "Activity", "setting": "[1]", "result": 2.49}, {"measurement": "Activity", "setting": "[2]", "result": 1.85}, {"measurement": "Activity", "setting": "[3]", "result": -0.31}, {"measurement": "Activity", "setting": "[4]", "result": 1.61}, {"measurement": "Activity", "setting": "[5]", "result": 2.1}, {"measurement": "Activity", "setting": "[6]", "result": 2.26}, {"measurement": "Activity", "setting": "[7]", "result": "Active"}, {"measurement": "Activity", "setting": "[8]", "result": 2.5}, {"measurement": "Activity", "setting": "[9]", "result": 2.42}, {"measurement": "Activity", "setting": "[10]", "result": 2.56}]}
{"molecule": "O=C(/C=C/c1ccc(O[C@@H]2O[C@H](COC(=O)[C@]3(O)C[C@@H](O)[C@@H](O)[C@H](OC(=O)/C=C/c4ccc(O)c(O)c4)C3)[C@@H](O)[C@H](O)[C@H]2O)c(O)c1)O[C@@H]1C[C@](O)(C(=O)O)C[C@@H](O)[C@H]1O", "values": [{"measurement": "Activity", "setting": "[1]", "result": 3.73}, {"measurement": "Activity", "setting": "[2]", "result": 3.01}, {"measurement": "Activity", "setting": "[3]", "result": 1.51}, {"measurement": "Activity", "setting": "[4]", "result": 2.71}, {"measurement": "Activity", "setting": "[5]", "result": 3.18}, {"measurement": "Activity", "setting": "[6]", "result": 3.64}, {"measurement": "Activity", "setting": "[7]", "result": "Active"}, {"measurement": "Activity", "setting": "[8]", "result": 3.81}, {"measurement": "Activity", "setting": "[9]", "result": 3.71}, {"measurement": "Activity", "setting": "[10]", "result": 3.89}]}
{"molecule": "O=C(O)CC(=O)O[C@@H]1C[C@@](O)(C(=O)O)C[C@@H](OC(=O)/C=C/c2ccc(O[C@@H]3O[C@H](COC(=O)[C@]4(O)C[C@@H](O)[C@@H](O)[C@H](OC(=O)/C=C/c5ccc(O)c(O)c5)C4)[C@@H](O)[C@H](O)[C@H]3O)c(O)c2)[C@@H]1O", "values": [{"measurement": "Activity", "setting": "[1]", "result": 2.49}, {"measurement": "Activity", "setting": "[2]", "result": 1.85}, {"measurement": "Activity", "setting": "[3]", "result": -0.31}, {"measurement": "Activity", "setting": "[4]", "result": 1.61}, {"measurement": "Activity", "setting": "[5]", "result": 2.1}, {"measurement": "Activity", "setting": "[6]", "result": 2.26}, {"measurement": "Activity", "setting": "[7]", "result": "Active"}, {"measurement": "Activity", "setting": "[8]", "result": 2.5}, {"measurement": "Activity", "setting": "[9]", "result": 2.42}, {"measurement": "Activity", "setting": "[10]", "result": 2.56}]}
